Laboratory results as given in paper PMC4005002 (Anti-cancer drugs, 2013).
“And” between values parts separate entries of the source, which are not always exact repeats. Identical values can stand only once. Like-named read-outs stand apart in the source and are kept apart here.

Experiments:
[1] = tested on: pediatric patients with recurrent/refractory solid tumors; details: cited from earlier work
[2] = cited from earlier work; for median Cmax: children
[3] = Tem pharmacokinetics in whole blood; assay type: in vivo, human; details: for AUC(0-t): 0 to 24 hours post dose
[4] = tested on: children and adolescents with refractory solid tumors; assay: Phase I dose escalation of Tem in combination with VPA: toxicity; assay type: in vivo
acetylated H4 = details: phase I study of VPA alone, half of the subjects; cited from earlier work
histone acetylation = details: cited from earlier work
[5] = VPA serum/plasma levels during treatment; assay type: in vivo, human
HDAC activity in PBMC = assay: Histone H4 acetylation in peripheral blood mononuclear cells; assay type: in vivo, human; details: data from subject 6, VPA with Tem
Outline: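 PBMC isolated on Ficoll and stored at −80 C. Extracts normalized to cell number were run on SDS-PAGE and blotted with rabbit anti-tetra-acetyl H4 (1:2000) and anti-pan-H4 (1:1000). Scanned blots were quantified.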

For `CO[C@H]1C[C@@H]2CC[C@@H](C)[C@@](O)(O2)C(=O)C(=O)N2CCCC[C@H]2C(=O)O[C@H]([C@H](C)C[C@@H]2CC[C@@H](OC(=O)C(C)(CO)CO)[C@H](OC)C2)CC(=O)[C@H](C)/C=C(\C)[C@@H](O)[C@@H](OC)C(=O)[C@H](C)C[C@H](C)/C=C/C=C/C=C/1C` [Tem, Temsirolimus], the “MTD of Tem as single agent” value ([1]; pediatric study) is listed as “more than 150 mg/m^2 IV/week”, the “MTD of Tem alone” value ([1]; phase I pediatric study) is listed as 150 mg/m^2 and the “median Cmax” value ([2]; Tem 25 mg/m^2 without VPA) is listed as 448 ng/mL. The “median Cmax” value ([2]; Tem 75 mg/m^2 without VPA) was 442 ng/mL, the “Peak Tem levels, range” value ([2]; children who had received 75 mg/m^2 Tem without VPA) was 369 to 630 ng/mL and the “Peak Tem levels, range over patients” value ([3]; Tem 60 mg/m^2 dose level with VPA, both cycles) was 757–1,220 ng/mL. The Tmax ([3]; cycle 5, Tem 35 mg/m^2 IV weekly with VPA, median, N = 2) was 30 min, the Tmax ([3]; human, whole blood, iv, 35 mg/m^2) was 39.6 min and the AUC(0-t) ([3]; human, whole blood, iv, 35 mg/m^2, AUClast, cycle 1, Tem 35 mg/m^2 IV weekly with VPA, median, N = 3) was 7550 ng·h/mL. The AUC(0-t) ([3]; human, whole blood, iv, 60 mg/m^2, AUClast, cycle 1, Tem 60 mg/m^2 IV weekly with VPA, median, N = 2) was 8330 ng·h/mL, the half-life ([3]; human, whole blood, iv, T1/2, cycle 5, Tem 60 mg/m^2 IV weekly with VPA, N = 1) was 504 min and the “tolerable dose of Tem with VPA” value ([4]; IV weekly with VPA PO TID) was 35 mg/m^2/week. The “MTD of Tem in combination with VPA” value ([4]; IV weekly, VPA doses dropped using fatigue as endpoint) was 35 mg/m2/wk, the “dose of Tem well tolerated / likely MTD when combined with VPA” value ([4]; IV weekly, only 3 patients treated at this dose) was 35 mg/m^2 and the “mucositis at the lower dose” value ([4]; human, in vivo) was “mucositis limited to grade 1 or 2, with the exception of one subject with grade 3”.
For `CCCC(CCC)C(=O)O` [VPA, Valproic Acid], the “VPA levels associated with increased acetylated H4” value (acetylated H4) is given as 55 to 100 µg/mL, the “VPA levels needed before acetylation is significantly affected” value (histone acetylation) is given as “greater than 100 mcg/mL” and the concentration at 24 h ([5]; human, plasma, oral) is given as 52000 ng/mL. For the same molecule, the “VPA level at grade 2 thrombocytopenia” value ([5]; one patient, resolved after holding VPA for 3 days) was 56 µg/mL, the VPA range ([5]; patient 1, Tem 60 mg/m^2) was 26–72 (NA) mcg/mL and the “VPA level at time of grade 3 toxicity” value ([5]; patient 2, Tem 60 mg/m^2) was 85 µg/mL and 112 µg/mL. The VPA range ([5]; patient 2, Tem 60 mg/m^2) was 78 to 112 µg/mL, the “VPA level at time of grade 3 toxicity” value ([5]; patient 3, Tem 60 mg/m^2) was 91 µg/mL and the VPA range ([5]; patient 3, Tem 60 mg/m^2) was under 10 to 91 µg/mL. The “VPA level at time of grade 3 toxicity” value ([5]; patient 4, Tem 35 mg/m^2) was 108 µg/mL, the VPA range ([5]; patient 4, Tem 35 mg/m^2) was 68 to 108 µg/mL and the “VPA level at time of grade 3 toxicity” value ([5]; patient 5, Tem 35 mg/m^2) was 87 µg/mL. The VPA range ([5]; patient 5, Tem 35 mg/m^2) was 13 to 87 µg/mL, the “VPA level at time of grade 3 toxicity” value ([5]; patient 6, Tem 35 mg/m^2) was 78 µg/mL and the VPA range ([5]; patient 6, Tem 35 mg/m^2) was 22 to 78 µg/mL. The “VPA level at the time of maximum symptoms (grade 3 bilateral plantar pain)” value ([5]; subject #5, beginning of 4th month of treatment) was 87 µg/mL, the “VPA levels with which toxicity seemed to correlate” value ([4]; Tem plus VPA) was over 75 µg/mL and the “fatigue attributed to VPA” value ([4]; in vivo) was “dose-limiting fatigue”. For the same molecule, the “VPA plasma levels required to inhibit HDAC activity in PBMC” value (HDAC activity in PBMC) was over 70 µg/dL.
